ChEMBL document CHEMBL2046350, “Bahamaolides A and B, antifungal polyene polyol macrolides from the marine actinomycete Streptomyces sp” (J Nat Prod, 2012)
≈ marks a conversion by molar mass, not a printed value. Calls of active or inactive are those of the source. The calls are words filed in the database; no cut-off is given here.

How the values were obtained:
[1] = test system: MDA-MB-231; experiment: Cytotoxicity against human MDA-MB-231 cells at 100 ug/ml; format: functional, cell-based
[2] = test system: Salmonella typhimurium; experiment: Antibacterial activity against Salmonella typhimurium ATCC 14028; format: functional, organism-based; conditions: Salmonella enterica subsp. enterica serovar Typhimurium
[3] = test system: Bacillus subtilis; experiment: Antibacterial activity against Bacillus subtilis ATCC 6633; format: functional, organism-based
[4] = Inhibition of candida albicans ICL assessed as formation of glyoxylate phenylhydrazone after 30 mins by Dixon and Kornberg's method
[5] = test system: Escherichia coli; experiment: Antibacterial activity against Escherichia coli ATCC 35270; format: functional, organism-based
[6] = test system: Candida albicans; experiment: Antifungal activity against Candida albicans ATCC 10231 after 48 to 72 hrs; format: functional
Summary of the method: (§1)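 Candida albicans grown in YPD (1% yeast extract, 2% peptone, 2% dextrose) 48 h at 28 °C, harvested, washed twice with water; moulds grown on potato dextrose agar 2 weeks at 28 °C, spores washed and resuspended in PDB. Broth microdilution in PDB (10⁴ cells/mL) with compound added in 5% DMSO (0.5% DMSO solvent control); 28 °C, 48–72 h; MIC = lowest concentration inhibiting growth.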

[7] = test system: Aspergillus fumigatus; experiment: Antifungal activity against Aspergillus fumigatus HIC 6094 after 48 to 72 hrs; format: functional; summary of the method: as §1
[8] = test system: HCT-116; experiment: Cytotoxicity against human HCT116 cells at 100 ug/ml; format: functional, cell-based
[9] = test system: Staphylococcus aureus; experiment: Antibacterial activity against Staphylococcus aureus ATCC 6538p; format: functional, organism-based
[10] = test system: A549; experiment: Cytotoxicity against human A549 cells at 100 ug/ml; format: functional, cell-based
[11] = test system: Micrococcus luteus; experiment: Antibacterial activity against Micrococcus luteus IFO 12708; format: functional, organism-based
[12] = test system: SK-HEP1; experiment: Cytotoxicity against human SKHEP1 cells at 100 ug/ml; format: functional, cell-based
[13] = test system: Trichophyton mentagrophytes; experiment: Antifungal activity against Trichophyton mentagrophytes IFO4 0996 after 48 to 72 hrs; format: functional; summary of the method: as §1
[14] = test system: Trichophyton rubrum; experiment: Antifungal activity against Trichophyton rubrum IFO 9185 after 48 to 72 hrs; format: functional; summary of the method: as §1
[15] = test system: Proteus vulgaris; experiment: Antibacterial activity against Proteus vulgaris ATCC 3851; format: functional, organism-based
[16] = test system: Candida albicans; experiment: Inhibition of candida albicans ICL assessed as formation of glyoxylate phenylhydrazone at 100 ug/ml after 30 mins by Dixon and Kornberg's method

Row | Structure (SMILES) | Activity [1] | Activity [2] | Activity [3] | IC50 [4] [µM] | Activity [5] | MIC [6] [µg/mL] | MIC [7] [µg/mL] | Activity [8] | Activity [9] | Activity [10] | Activity [11] | Activity [12] | MIC [13] [µg/mL] | MIC [14] [µg/mL] | Activity [15] | inhibition [16] | Activity [6] | Activity [7] | Activity [13] | Activity [14]
1 | CC(C)[C@@H]1OC(=O)/C=C/C=C/C=C/C=C/C=C/C=C/C[C@@H](O)C[C@H](O)C[C@H](O)C[C@H](O)C[C@@H](O)C[C@H](O)C[C@@H](O)C[C@@H](O)C[C@@H](O)CC[C@@H]1C [BAHAMAOLIDE A] | inactive | inactive | inactive | 10.8 | inactive | 12.5 (≈ 17.6 µM) | 12.5 (≈ 17.6 µM) | inactive | inactive | inactive | inactive | inactive | 12.5 (≈ 17.6 µM) | 12.5 (≈ 17.6 µM) | inactive |  |  |  |  | 
2 | C[C@@H]1[C@H](O)[C@@H](C)/C=C/C=C/C=C/C=C/C=C/C=C/C=C/[C@H](O[C@@H]2O[C@H](C)[C@@H](O)[C@H](N)[C@@H]2O)C[C@@H]2O[C@](O)(C[C@@H](O)C[C@@H](O)[C@H](O)CC[C@@H](O)C[C@@H](O)CC(=O)O[C@H]1C)C[C@H](O)[C@H]2C(=O)O |  |  |  |  |  |  |  |  |  |  |  |  |  |  |  | inactive |  |  |  | 
3 | CC(C)[C@@H]1OC(=O)/C=C/C=C/C=C/C=C/C=C/C=C\C[C@@H](O)C[C@H](O)C[C@H](O)C[C@H](O)C[C@@H](O)C[C@H](O)C[C@@H](O)C[C@@H](O)C[C@@H](O)CC[C@@H]1C [BAHAMAOLIDE B] | inactive | inactive | inactive | 127 | inactive |  |  | inactive | inactive | inactive | inactive | inactive |  |  | inactive |  | inactive | inactive | inactive | inactive
